According to ChEMBL document CHEMBL5252569, “Synthesis and biological evaluation of new β-D-N4-hydroxycytidine analogs against SARS-CoV-2, influenza viruses and DENV-2” (Bioorg Med Chem Lett, 2023):

Key:
[1] = tested on: Influenza B virus; assay: (§1) Antiviral activity against Influenza B virus B/Lee/40 infected in MDCK cells assessed as reduction in virus-induced cytopathic effect pre-infected with cells for 1 hrs followed by compound addition and measured after 3 days by fluorescein diacetate-based cell viability assay; format: functional, organism-based; settings: B/Lee/40, MDCK
[2] = tested on: Influenza A virus; assay: (§2) Antiviral activity against Influenza A virus A/Puerto Rico/8/34 (H1N1) infected in MDCK cells assessed as reduction in virus-induced cytopathic effect pre-infected with cells for 1 hrs followed by compound addition and measured after 3 days by fluorescein diacetate-based cell viability assay; format: functional, organism-based
[3] = tested on: Influenza A virus; assay: (§3) Antiviral activity against Influenza A virus A/Hong Kong/8/68 (H3N2) infected in MDCK cells assessed as reduction in virus-induced cytopathic effect pre-infected with cells for 1 hrs followed by compound addition and measured after 3 days by fluorescein diacetate-based cell viability assay; format: functional, organism-based
[4] = (§4) Cytotoxicity against African green monkey Vero cells assessed as reduction in cell viability incubated for 24 hrs by MTT assay; format: toxicity, cell-based; settings: chlorocebus sabaeus, Vero cells
Summary of the method: (§5)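 Viability of non-infected or infected cells (Vero CCL-81 or MDCK CCL-34) measured by MTT; CC50 calculated by nonlinear regression.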

[5] = tested on: SARS-CoV-2; assay: (§6) Antiviral activity against SARS-CoV-2 (hCoV-19/Korea/KCDC-06/2020) infected in African green monkey Vero cells preincubated with cells for 24 hrs followed by viral infection and measured after 24 hrs by DAPI-staining based fluorescence assay; format: functional, organism-based; settings: Severe acute respiratory syndrome coronavirus 2, hCoV-19/Korea/KCDC-06/2020, Vero
[6] = tested on: dengue virus type 2; assay: Antiviral activity against Dengue virus 2 infected in hamster BHK-21 cells incubated for 48 hrs by renilla luciferase based assay; format: functional, organism-based; settings: BHK-21, 48 h
Summary of the method: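 DENV-2 replicon-bearing BHK-21 cells (DENV2-BHK); replication read out with a Renilla luciferase assay system; EC50 calculated by nonlinear regression.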

[7] = tested on: MDCK; assay: (§7) Cytotoxicity against MDCK cells assessed as reduction in cell viability measured for 48 hrs by MTT assay; format: toxicity, cell-based, Canis lupus familiaris; settings: dog, mdck, 48 h; summary of the method: as §5
[8] = tested on: Vero; assay: as §4; format: toxicity, cell-based; settings: chlorocebus sabaeus, vero, 24 h; summary of the method: as §5
[9] = (§8) Cytotoxicity against hamster BHK-21 cells incubated for 4 days by MTS assay; format: toxicity, cell-based, Mesocricetus auratus; settings: BHK-21 cells, time 4 day
[10] = tested on: dengue virus type 2; assay: Potency index, ratio of […] for antiviral activity against Dengue virus 2 infected in hamster BHK-21 cells incubated for 48 hrs by renilla luciferase based assay; format: functional
[11] = tested on: dengue virus type 2; assay: Potency index, ratio of MK-4482 EC50 to test compound EC50 for antiviral activity against Dengue virus 2 infected in hamster BHK-21 cells incubated for 48 hrs by renilla luciferase based assay; format: functional
[12] = tested on: Influenza B virus; assay: as §1, with “Potency index, ratio of T-705 EC50 to test compound EC50 for antiviral” for “Antiviral”; format: functional; settings: time 3 day
[13] = tested on: Influenza B virus; assay: as §1, with “Potency index, ratio of ribavirin EC50 to test compound EC50 for antiviral” for “Antiviral”; format: functional; settings: time 3 day
[14] = tested on: Influenza B virus; assay: as §1, with “Potency index, ratio of MK-4482 EC50 to test compound EC50 for antiviral” for “Antiviral”; format: functional; settings: time 3 day
[15] = tested on: SARS-CoV-2; assay: as §6, with “Potency index, ratio of remdesivir EC50 to test compound EC50 for antiviral” for “Antiviral”; format: functional, Severe acute respiratory syndrome coronavirus 2; settings: time 48 hrs
[16] = tested on: SARS-CoV-2; assay: as §6, with “Potency index, ratio of MK-4482 EC50 to test compound EC50 for antiviral activity against antiviral” for “Antiviral”; format: functional, Severe acute respiratory syndrome coronavirus 2; settings: time 48 hrs
[17] = tested on: Influenza A virus; assay: as §3, with “Potency index, ratio of ribavirin EC50 to test compound EC50 for antiviral” for “Antiviral”; format: functional; settings: time 3 day
[18] = tested on: Influenza A virus; assay: as §2, with “Potency index, ratio of ribavirin EC50 to test compound EC50 for antiviral” for “Antiviral”; format: functional; settings: time 3 day
[19] = tested on: BHK-21; assay: as §8; format: toxicity, cell-based, Mesocricetus auratus; settings: bhk-21, 96 h, time 4 day
[20] = tested on: SARS-CoV-2; assay: as §6, with “Potency index, ratio of beta-D-N4-hydroxycytidine EC50 to test compound EC50 for antiviral activity against antiviral” for “Antiviral”; format: functional, Severe acute respiratory syndrome coronavirus 2; settings: time 48 hrs
[21] = as §7; format: toxicity, cell-based, Canis lupus familiaris; settings: dog, MDCK cells; summary of the method: as §5

Row | Structure (SMILES) | EC50 [1] | EC50 [2] | EC50 [3] | EC50 [5] | EC50 [6] | CC50 [7] | CC50 [8] | CC50 at 96 h [9] | further results
1 | NC(=O)c1nc(F)cnc1O | 7.6 µM | 3.2 µM | 8.5 µM | – | – | – | – | – | –
2 | CCC(CC)COC(=O)[C@H](C)N[P@](=O)(OC[C@H]1O[C@@](C#N)(c2ccc3c(N)ncnn23)[C@H](O)[C@@H]1O)Oc1ccccc1 | – | – | – | – | – | – | – | – | CC50 at 24 h [4]: > 100 µM
3 | CCOC(=O)[C@H](C)Nc1ccn([C@@H]2O[C@H](CO)[C@@H](O)[C@H]2O)c(=O)n1 | > 100 µM | > 100 µM | > 100 µM | > 100 µM | 100 µM | > 100 µM | > 100 µM | 100 µM | –
4 | CCOC(=O)[C@H](Cc1ccccc1)Nc1ccn([C@@H]2O[C@H](CO)[C@@H](O)[C@H]2O)c(=O)n1 | > 100 µM | > 100 µM | > 100 µM | > 100 µM | 100 µM | > 100 µM | > 100 µM | 100 µM | –
5 | NNc1ccn([C@@H]2O[C@H](CO)[C@@H](O)[C@H]2O)c(=O)n1 | > 100 µM | > 100 µM | > 100 µM | > 100 µM | 100 µM | > 100 µM | > 100 µM | 100 µM | –
6 | CCOC(=O)CNc1ccn([C@@H]2O[C@H](CO)[C@@H](O)[C@H]2O)c(=O)n1 | > 100 µM | > 100 µM | > 100 µM | > 100 µM | 100 µM | > 100 µM | > 100 µM | 100 µM | –
7 | CCOC(=O)[C@H](CC(C)C)Nc1ccn([C@@H]2O[C@H](CO)[C@@H](O)[C@H]2O)c(=O)n1 | > 100 µM | > 100 µM | > 100 µM | > 100 µM | 100 µM | > 100 µM | > 100 µM | 100 µM | –
8 | CC(C)C(=O)ONc1ccn([C@@H]2O[C@H](CO)[C@@H](O)[C@H]2O)c(=O)n1 | 3.4 µM | 5.8 µM | 7.3 µM | 3.5 µM | 3.95 µM | – | – | – | Ratio EC50 [10]: 3; Ratio EC50 [11]: 5.9; Ratio EC50 [12]: 2; Ratio EC50 [13]: 10; Ratio EC50 [14]: 7; Ratio EC50 [15]: 3; Ratio EC50 [16]: 3.4; Ratio EC50 [17]: 5; Ratio EC50 [18]: 6; CC50 [19]: 10.8 µM; Ratio EC50 [20]: >4.7
9 | CC(C)(C)OC(=O)NNc1ccn([C@@H]2O[C@H](CO)[C@@H](O)[C@H]2O)c(=O)n1 | > 100 µM | > 100 µM | > 100 µM | > 100 µM | 100 µM | > 100 µM | > 100 µM | 100 µM | –
10 | O=c1nc(NCCO)ccn1[C@@H]1O[C@H](CO)[C@@H](O)[C@H]1O | > 100 µM | > 100 µM | > 100 µM | > 100 µM | 100 µM | – | – | 100 µM | CC50 at 48 h [21]: > 100 µM; CC50 at 24 h [4]: > 100 µM
11 | NC12CC3CC(CC(C3)C1)C2 [AMANTADINE] | > 100 µM | > 100 µM | 6.4 µM | – | – | – | – | – | –
12 | CC(C)C(=O)OC[C@H]1O[C@@H](n2ccc(NO)nc2=O)[C@H](O)[C@@H]1O [MOLNUPIRAVIR] | 23.8 µM | 6.6 µM | 6 µM | 11.8 µM | 23.4 µM | – | – | – | CC50 [19]: 42.2 µM
13 | O=c1nc(NO)ccn1[C@@H]1O[C@H](CO)[C@@H](O)[C@H]1O [N-HYDROXYCYTIDINE] | < 1.2 µM | 1.7 µM | 2.3 µM | > 16.5 µM | 2.84 µM | > 100 µM | 16.5 µM | – | CC50 [19]: 5.75 µM
14 | NC(=O)c1ncn([C@@H]2O[C@H](CO)[C@@H](O)[C@H]2O)n1 [RIBAVIRIN] | 33.3 µM | – | – | – | 1.16 µM | – | – | – | CC50 at 48 h [21]: > 100 µM; CC50 [19]: 5.46 µM
